Source: PubChem
Only some compounds are listed: those with a hit (about 4.5% of all), similar ones and a draw of the others.
p97 inhibitor: human p97 ATPase inhibition; P55072; recombinant p97 ATPase, Kinase-Glo ATP luminescence, 3 h; inhibition, % at 8 µM; 220,000 tested, 0.42% active; in the data active means inhibition above about 15%;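 further: 0% = DMSO vehicle and 100% = wells lacking enzyme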
Target sequence (P55072 whole entry, looked up): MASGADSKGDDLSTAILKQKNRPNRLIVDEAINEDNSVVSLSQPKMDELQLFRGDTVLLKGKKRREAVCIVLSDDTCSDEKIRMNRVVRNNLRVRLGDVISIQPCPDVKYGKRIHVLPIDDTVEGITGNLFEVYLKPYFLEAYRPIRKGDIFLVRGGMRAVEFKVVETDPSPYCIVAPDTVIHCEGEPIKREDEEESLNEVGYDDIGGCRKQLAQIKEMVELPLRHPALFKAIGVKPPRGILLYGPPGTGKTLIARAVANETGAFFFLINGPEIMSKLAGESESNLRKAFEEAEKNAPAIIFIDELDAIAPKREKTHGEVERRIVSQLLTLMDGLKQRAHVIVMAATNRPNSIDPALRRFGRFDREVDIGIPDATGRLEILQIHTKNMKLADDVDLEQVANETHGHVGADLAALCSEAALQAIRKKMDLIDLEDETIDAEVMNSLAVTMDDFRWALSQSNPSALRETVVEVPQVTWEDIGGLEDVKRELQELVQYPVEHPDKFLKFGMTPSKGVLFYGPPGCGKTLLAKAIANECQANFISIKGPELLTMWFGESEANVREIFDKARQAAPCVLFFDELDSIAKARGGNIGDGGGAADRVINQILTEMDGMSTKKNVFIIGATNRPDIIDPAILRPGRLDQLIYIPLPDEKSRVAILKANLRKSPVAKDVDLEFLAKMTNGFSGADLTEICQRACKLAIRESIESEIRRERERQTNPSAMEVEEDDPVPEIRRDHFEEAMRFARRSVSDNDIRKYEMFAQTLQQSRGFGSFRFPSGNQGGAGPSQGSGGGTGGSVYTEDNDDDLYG
HCV NS3 hel inh: HCV NS3 helicase inhibition; NS3 helicase DNA unwinding, Cy5 molecular beacon fluorescence; inhibition, % at 10.9 µM; 290,000 tested, 0.56% active;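 active means inhibition above the mean of all tested compounds plus 3 SD, set per campaign, cut at about 35% in these data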;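 further: 0% = DMSO wells and 100% = thioflavine S control wells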
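System: NS3 helicase fragment of HCV / Schedule: 1 h at 25 °C / Control set: DMSO alone as 0% and 110 µM thioflavine S as 100% / Reagent: Cy5/quencher beacon DNA duplex and ATP to start / Technique: Cy5 fluorescence / Replication: singlicate / Evaluation: % inhibition of end-to-start signal ratio versus controls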
CHOP inhibitor: blocks CHOP induction under ER stress. CHO-K1 CHOP-promoter luciferase, tunicamycin-induced, 15-18 h. inhibition, % at 10 µM. 220,000 tested, 3.8% active. AID 2732;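 active means compounds that reduced the stress-induced luciferase reporter signal by more than about 70% of percent inhibition, limit read from the data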;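 further: 0% = tunicamycin plus vehicle and 100% = wells without tunicamycin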
PfM18AAP inh: PfM18AAP enzyme inhibition. 290,000 tested, 1.2% active. recombinant PfM18AAP, H-Glu-NHMec fluorogenic cleavage. AID 1822. inhibition, % at 7.35 µM;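 active means inhibition above the campaign mean inhibition over all tested compounds plus 3 SD, cut at about 28% in these data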;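 further: 0% = plate median of test compound wells and 100% = 2 mM ZnCl2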
CHOP UPR activ: apoptotic UPR (CHOP) activation. CHO-CHOP luciferase reporter, luminescence; percent of tunicamycin response over DMSO baseline. AID 449763. activation, % at 10 µM. 330,000 tested, 0.34% active;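 active means at 10 µM dose, activation of 40% or more, normalized to positive control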;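 further: 100% = tunicamycin at 10 µg/mL and 0% = DMSO alone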
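Dosing – one dose, 10 µM in 0.5% DMSO · System – CHO-CHOP cells, stable luciferase reporter of PERK-eIF2a-CHOP signalling · Input – 500 cells/well · Control set – tunicamycin 10 µg/mL final as positive, DMSO-only wells as negative · Timing – 6 h compound treatment, 37 °C · Measure – % activation vs tunicamycin · Technique – luminescence read with Steady-Glo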
UPR XBP1 act: adaptive UPR (XBP1) activation | 330,000 tested, 0.33% active | activation, % at 20 µM | CHO-XBP1 luciferase reporter, IRE1-XBP1 UPR activation, luminescence; percent of tunicamycin response, DMSO as zero;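 active means versus positive control, 20 µM dose yields 30% or more activation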;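 further: 100% = tunicamycin at 10 µg/mL and 0% = DMSO only wells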
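incubation = overnight seeding at 37 °C, 6 h compound treatment at 37 °C | assay system = CHO-XBP1 cells stably carrying IRE1-XBP1-driven luciferase reporter | input = 1000 cells per well | detection = luciferase luminescence | dosing = single point, 20 µM final compound, 1% DMSO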
p97 confirm: confirmation of human p97 ATPase inhibitors | recombinant p97 ATPase, Kinase-Glo ATP luminescence | 760 tested, 44% active | shares compounds with p97 inhibitor | AID 1517 | inhibition, % at 8 µM;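 active means percent inhibition of p97 ATPase above a set limit, the primary screen's mean plus 3 SD, cut at about 15% in these data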;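 further: 0% = DMSO wells and 100% = wells lacking p97 protein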
Active calls of the source: *; x = no result shown.

SMILES | p97 inhibitor | HCV NS3 hel inh | CHOP inhibitor | PfM18AAP inh | CHOP UPR activ | UPR XBP1 act | p97 confirm
Cc1cccc(C)c1NC(=O)COC(=O)c1cccnc1 | 17* | -6 | -2 | -2 | -1 | -7 | 6
COc1ccc(N(CC(=O)N/N=C/c2cc(Br)c(C)o2)S(=O)(=O)c2ccc(NC(C)=O)cc2)cc1 | 15* | 1 | 26 | 4 | -1 | -1 | 7
COc1ccc(OC)c(/C=C2\SC(=S)N(NS(=O)(=O)c3ccc(C)cc3)C2=O)c1 | x | -5 | x | 2 | -2 | -4 | x
Nc1cc(-c2ccncc2)c[nH]c1=O | 23* | 4 | 33 | 0 | -1 | -2 | 5
CCOc1cc(CNc2ccccc2)cc(Br)c1OCc1ccc(F)cc1 | -1 | -1 | 25 | 1 | -1 | -3 | x
COc1cc(Cl)c(C)cc1NC(=O)CSc1ccccc1 | -6 | -9 | 65 | -6 | -2 | -2 | x
Cc1ccc(NC(=O)C(Nc2ccccc2)c2ccccc2)cc1 (configuration not stated) | -2 | -1 | 31 | -2 | 1 | -2 | x
Cc1cc(/C=C2\NC(=O)NC2=O)c(C)n1-c1ccc(N2CCOCC2)cc1 | 17* | 2 | -2 | 16 | 1 | -4 | 9
CSc1nc2c(c(=O)[nH]1)CCCC2 | -4 | -3 | 20 | -6 | -2 | -1 | x
COc1ccc(Cl)cc1NC(=O)C/C(C)=N/NC(=O)Cc1ccccc1 | 15* | -13 | 19 | -8 | -1 | 0 | 6
CCCC1Nc2ccc(C(=O)O)cc2C2C=CCC12 (configuration not stated) | 26* | 27 | -26 | 15 | x | x | 8
COc1ccc(-c2nc(-c3ccc(O)cc3O)cs2)cc1OC | 17* | -10 | 85* | 7 | x | x | 19*
O=C(CNC(=O)C1CCCCC1)NC1CCCCC1 | x | 0 | x | 3 | 5 | -3 | x
C/C(=N\Nc1nc(C)cc(C)n1)c1ccc(N2CCOCC2)cc1 | 2 | 2 | -13 | 9 | 3 | -2 | x
Cc1ccccc1C(OCC(O)CN1CCC(C(N)=O)CC1)c1ccccc1 (configuration not stated) | x | 2 | x | 0 | 1 | 3 | x
Cc1cccc(NCc2ccccc2)c1 | -4 | -3 | -13 | -4 | 0 | -2 | x
O=C(Nc1cccc(NC(=O)c2cccs2)c1)c1ccc([N+](=O)[O-])o1 | 18* | -17 | -119 | 1 | 7 | -1 | 25*
Cc1occc1-c1nnc(SCC(=O)c2c[nH]c3ccccc23)n1C | 18* | 2 | 8 | 5 | -1 | -1 | 29*
CCOc1ccccc1C(=O)Nc1cc(Cl)ccc1O | 18* | -16 | 60 | 0 | 1 | -1 | 23*
Cc1c(OC(C)C(=O)NCC2CCC(C(=O)O)CC2)ccc2c(-c3ccccc3)cc(=O)oc12 (configuration not stated) | x | -5 | x | 5 | -1 | -2 | x
O=C(O)c1cc(-c2ccco2)nc2cc3ccccc3cc12 | 30* | 19 | -8 | -11 | -2 | 3 | 23*
COCC1CCCCN1Cc1cn[nH]c1-c1ccc2cc(OC)ccc2c1 (configuration not stated) | 17* | -9 | 21 | -1 | 1 | 4 | 6
CC(C)Nc1ccc(Nc2ccnc3cc4ccccc4cc23)cc1 | 29* | -6 | 12 | 20 | 11 | 12 | 33*
NC(N)=Nc1cc2ccccc2c2ccccc12 | 15* | -12 | 4 | 4 | 0 | -1 | 10
COc1ccc(NC(=O)CC23CC4CC(CC(Br)(C4)C2)C3)c(OC)c1 | x | 10 | x | -6 | 1 | -7 | x
SMILES | p97 inhibitor | HCV NS3 hel inh | CHOP inhibitor | PfM18AAP inh | CHOP UPR activ | UPR XBP1 act | p97 confirm
Cc1ccccc1S(=O)(=O)c1c(C)cc(C)n(C(C)C)c1=O | -3 | -5 | 39 | 2 | 4 | -1 | x
CC(C)(C)Nc1nc(NC(C)(C)C)nc(-n2ccnc2)n1 | 15* | -1 | 51 | 2 | 1 | 2 | 10
Cc1ccc2c(c1)sc1nc(=O)n(-c3ccc(Cl)c(Cl)c3)c(=O)n12 | 8 | 17 | 19 | 1 | 29 | 8 | x
CC(=O)Nc1ccc(NC(=O)c2nc(S(=O)(=O)Cc3ccccc3)ncc2Cl)cc1 | x | -3 | x | -148 | -10 | -10 | x
Cc1ccc(C(C)c2c(C)c([N+](=O)[O-])cc(C)c2[N+](=O)[O-])cn1 (configuration not stated) | x | -6 | x | -1 | 1 | -3 | x
Cc1[nH]c2ccccc2c1/C=N/Nc1cccc(C(=O)O)c1 | 18* | 11 | 20 | 21 | -4 | -3 | 19*
Cc1[nH]c2ccccc2c1/C=N/NC(=O)c1cc(-c2ccccc2)n[nH]1 | 21* | 12 | 1 | 12 | 2 | 0 | 17*
CC(=O)c1sc(C(C)(C)C)cc1NC(=O)/C=C/C(=O)O | 15* | 3 | 11 | 8 | 0 | -3 | 9
Fc1ccccc1-c1nc(NCc2ccccc2)c2ccccc2n1 | 30* | -23 | 24 | 0 | -1 | -1 | 40*
C[N+]1(C)CCC(=C2c3ccccc3CC(=O)c3sccc32)CC1 | 19* | 11 | 11 | 16 | -3 | 0 | 14
CCOC(=O)Cc1csc(NC(=O)Cc2ccc(Cl)cc2)n1 | -6 | -6 | 6 | -4 | 0 | 2 | x
Cc1ccc(NS(=O)(=O)c2ccc(C(=O)N3CCN(S(=O)(=O)c4ccccc4)CC3)cc2)cc1 | x | x | x | x | 3 | -4 | x
COc1ccc(CCNc2ccc(C(CC(N)=O)NC(=O)Cc3cccc4ccccc34)cc2[N+](=O)[O-])cc1 (configuration not stated) | x | x | 63 | x | 1 | -5 | x
Cc1cc(C(=O)N/N=C/c2ccc([N+](=O)[O-])o2)c(C)o1 | 1 | 10 | -13 | 8 | 2 | -2 | x
COc1ccc(NC(=O)C2CCCN(C(=O)Nc3ccc(F)cc3)C2)cc1 (configuration not stated) | x | 5 | x | 2 | 0 | -6 | x
Cn1nc(-c2ccccn2)nc2c(=O)n(C)c(=O)nc1-2 | 34* | 1 | 107* | 23 | -5 | -7 | 33*
Cc1cccc(C2c3[nH]c4ccccc4c3CCN2C(=O)c2ccc(=O)[nH]c2)n1 (configuration not stated) | 17* | -1 | -13 | 5 | -2 | -1 | 4
Clc1ccc(Oc2nc(Oc3ccc(Cl)cc3)nc(N3CCOCC3)n2)cc1 | -6 | 5 | 32 | -1 | 2 | 2 | x
O=C(NNc1c2ccccc2nc2ccccc12)c1ccc(O)cc1O | 35* | 1 | 30 | 12 | -1 | 16 | 38*
